Laboratory results taken from PubChem BioAssay AID623968 (The Scripps Research Institute Molecular Screening Center, 2012).
The source made the active and inactive calls.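 How the source made its calls: active means compounds cutting HCV replicon RNA in liver cells with IC50 no higher than 50000 nM; inactive means the rest.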

System: Huh 7.5 HCV Rluc replicon, HCV RNA qRT-PCR, 72 h
Experiment: HCV replicon RNA level reduction, late-stage follow-up, orthogonal assay for HCV NS3 helicase inhibitor project, RT-PCR, Huh 7.5 Rluc replicon cells (AID 623968)
Outline: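 Test system – Huh 7.5 cells carrying an HCV Rluc replicon · Incubation – 72 h compound exposure at 37 °C, 5% CO2 · Signal – One-step TaqMan qRT-PCR of HCV 5'UTR, 1 µg total RNA input · Measure – IC50 from fitted curve of rRNA-normalized HCV RNA versus DMSO · Controls – DMSO vehicle-treated cells as reference sample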

Row | IC50 | SMILES
1 | 5 µM | Cc1ccc2nc(-c3ccc4nc(-c5ccc(NC(=O)c6cc(C(F)(F)F)cc(C(F)(F)F)c6)cc5)sc4c3)sc2c1S(=O)(=O)O
2 | > 25 µM (inactive) | Cc1ccc2nc(-c3ccc4nc(-c5ccc(NC(=O)c6cccc(Cl)c6)cc5)sc4c3)sc2c1S(=O)(=O)O
